MrgX1 PAM = allosterically activates human MrgX1 receptor signaling. B-score at 10 µM. MrgX1-HEK293, Fluo-4 calcium flux, FDSS; stronger effect = higher value. 0.63% of 310,000 active. AID 588675;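 active means plate-corrected calcium response at least 3 library SD above typical, normal starting fluorescence, not activating the receptor alone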;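 further: compound read alongside a low EC10 to EC30 dose of BAM8-22 agonist; peak minus trough fluorescence over baseline measured at the second addition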
RGS4 act = RGS4 potentiation or activation; HEK293 M3R/inducible RGS4, carbachol calcium flux Fluo4; stronger effect = lower value; B-score at 10 µM; 0.92% of 310,000 active; AID 463111;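 active means B-score of the integrated calcium signal more than 4 SD below the library mean, with starting fluorescence not abnormally high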;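 further: negative B-score means reduced calcium response which marks RGS4 activation or potentiation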
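System: HEK293 FlpIn-TREx cells, stable M3R, doxycycline-inducible RGS4. Timing: overnight RGS4 induction, 30 min dye load 37 °C, 20 min compound RT. Also added: carbachol, ECmax concentration. Measured by: Fluo4 fluorescence kinetic imaging of calcium. Evaluation: integrated calcium ratio converted to B score.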
MrgX1 antagonist = blocks BAM8-22 activation of human MrgX1 receptor | B-score at 10 µM | MRGX1-HEK293 calcium flux, Fluo-4, BAM8-22 antagonism; stronger effect = lower value | 1.3% of 310,000 active | AID 588676;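 active means calcium-response B-score plate-corrected more than 3 library SD below zero, starting fluorescence within 5 deviations, no agonist response on first addition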;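 further: peak minus trough fluorescence over baseline after final BAM8-22 challenge near maximal dose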
PHOSPHO1 inh = inhibitors of human PHOSPHO1 phosphatase | recombinant PHOSPHO1, absorbance phosphatase assay | Q8TCT1 | 1.1% of 290,000 active | AID 1565 | inhibition, % at 13.3 µM; in the data active means inhibition above about 60%
Target sequence (Q8TCT1 whole entry, looked up): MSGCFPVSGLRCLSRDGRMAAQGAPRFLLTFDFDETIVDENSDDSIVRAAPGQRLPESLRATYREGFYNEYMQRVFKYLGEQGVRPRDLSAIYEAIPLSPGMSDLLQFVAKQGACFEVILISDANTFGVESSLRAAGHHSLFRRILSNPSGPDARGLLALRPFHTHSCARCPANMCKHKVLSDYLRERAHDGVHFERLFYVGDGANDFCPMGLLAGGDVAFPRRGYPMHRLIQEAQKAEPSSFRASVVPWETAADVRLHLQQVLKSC
RGS4 block = human RGS4 inhibition; P49798; HEK293 M3R/RGS4 inducible, Fluo-4 calcium flux; stronger effect = higher value; triggered by carbachol at its EC20; B-score at 10 µM; 0.45% of 310,000 active; AID 463165;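 active means B-score, a plate-corrected calcium signal, over three deviations above library mean, with baseline fluorescence within five deviations of library mean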;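 further: RGS4 expression induced by doxycycline in cells with stable M3 receptor; B-score is computed from the integrated fluorescence ratio over baseline after carbachol; higher B-score means a larger calcium signal and so more RGS4 inhibition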
Target sequence (P49798 whole entry, looked up): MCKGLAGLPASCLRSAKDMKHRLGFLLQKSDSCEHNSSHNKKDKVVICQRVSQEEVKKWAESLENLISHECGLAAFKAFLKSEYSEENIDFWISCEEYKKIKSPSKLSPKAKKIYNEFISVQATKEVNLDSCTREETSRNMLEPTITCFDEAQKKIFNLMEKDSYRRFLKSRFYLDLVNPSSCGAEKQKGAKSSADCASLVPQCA
MrgX1 agonist = human MrgX1 receptor agonism, primary screen. Q96LB2. MrgX1-HEK293 cells, Fluo-4 calcium fluorescence, agonist mode; stronger effect = higher value. B-score at 10 µM. 0.44% of 310,000 active;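 active means calcium response B-score plate-corrected fluorescence ratio at least 3 library SD, with starting fluorescence B-score inside 5 SD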
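times = overnight plating, then 30 min 37 °C plus 30 min room-temperature dye loading | assay system = stable human MrgX1 HEK293 cell line | input = fifteen thousand cells per well | signal = kinetic calcium dye fluorescence, Fluo-4 NW | dosing = compound delivered in addition one of three | read-out = B-scored fluorescence response ratio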
A number is an active result; 0 = inactive; - = not tested or not shown. Compounds with a hit are over-represented: about 4.5% of the library has one in this group of screens.

SMILES	MrgX1 PAM	RGS4 act	MrgX1 antagonist	PHOSPHO1 inh	RGS4 block	MrgX1 agonist
CCn1nc(NS(=O)(=O)c2ccc(NC(C)=O)cc2)c2cc3ccccc3nc21	0	0	0	64.7	0	0
Cc1nc2ccc(NC(=O)c3cc(Cl)ccn3)cc2s1	0	0	0	0	0	0
CCOc1cccc(-c2c(C(=O)N/N=C(\C)c3ccncc3)nnn2-c2nonc2N)c1	0	0	0	0	0	0
CCC(CC)C1=NN2C(=N)/C(=C\c3cc(C)n(-c4cccc(C)c4)c3C)C(=O)N=C2S1	0	-7.6	0	0	0	0
Cc1ccc(-c2nc3ccc(Cl)cc3c(=O)n2O)cc1	0	0	0	0	0	36.9
Cc1cc(SCC(=O)Nc2c(C)n(C)n(-c3ccccc3)c2=O)nc2ccccc12	0	0	0	0	0	0
COc1ccc(OC)c(S(=O)(=O)N2CCCC(C(=O)NCc3ccncc3)C2)c1 (stereo not drawn)	0	0	0	0	0	0
N#CCCN(C(=O)COC(=O)c1ccc2c(=O)n3c(nc2c1)CCC3)c1ccccc1	0	0	0	0	0	0
COc1ccc(C(=O)N/C(N)=N/c2nc3ccccc3o2)cc1	0	0	0	0	0	0
O=C(c1sc2cc(Cl)ccc2c1Cl)N1CCN(CCc2ccccn2)CC1	0	0	0	0	0	0
COCCn1c(C)cc(C2=NNC(=Nc3ccccc3)SC2)c1C	0	0	0	102	0	0
c1ccc(-c2ccc(CN3CCN(c4ncccn4)CC3)cc2)cc1	0	-7	0	0	0	0
N#CCCN(C(=O)c1ccc2c(=O)n3c(nc2c1)CCCCC3)c1ccccc1	0	0	0	64.0	0	0
CCOC(=O)C1(Cc2ccc(Cl)cc2)CCN(C(=O)CCc2ccncc2)CC1	0	0	0	0	0	0
O=C(Cn1ncc2c([nH]c3ccccc32)c1=O)Nc1cccnc1	0	0	0	0	0	0
CCN(CC(=O)NCc1cccs1)c1ccc(S(=O)(=O)N2CCN(C)CC2)cn1	0	0	0	0	0	0
CCn1c(=NC(=O)c2ccc(S(=O)(=O)N(C)C)cc2)sc2cccc(OC)c21	0	-7.2	0	0	0	0
CC(=O)Cc1nsc(NC(=O)c2ccc(-c3ccc(Cl)cc3Cl)o2)n1	0	0	0	0	0	0
COc1cc(/C=C2/C(=O)NN(c3cccc(C)c3)C2=O)cc([N+](=O)[O-])c1O	0	0	-9.59	0	0	0
CCN(CCCNC(=O)CCCCn1c(=O)[nH]c2ccccc2c1=O)c1ccccc1	0	0	-5	0	0	0
COc1ccc2ccccc2c1-c1sc(Nc2ccccc2)n[n+]1-c1ccc(F)cc1	0	0	-5.87	0	0	0
Nc1ncnc(Oc2ccccc2F)c1[N+](=O)[O-]	0	0	0	0	0	0
CC(C)c1ccc(/C=C/C(=O)NCc2ccc(S(N)(=O)=O)cc2)cc1	0	0	-6.8	0	0	0
CC1CCCN(c2nc(-c3cccnc3)nc3scc(-c4ccccc4)c23)C1 (stereo not drawn)	0	-7.3	0	0	0	0
N#CCSc1nc2ccccc2c(=O)n1CC1CCCC1	0	0	0	0	0	0
SMILES	MrgX1 PAM	RGS4 act	MrgX1 antagonist	PHOSPHO1 inh	RGS4 block	MrgX1 agonist
COc1cc(/C=N\N=C2/SC(CC(=O)O)C(=O)N2c2ccc(O)cc2)ccc1O (stereo not drawn)	0	0	-8.2	0	0	0
CC(C)NC(=O)c1cnc(Sc2ncc(C(F)(F)F)cc2Cl)n1C	0	-7.6	0	0	0	0
C=CCOc1ccc(C2OC34CCCCC3C(C#N)(C#N)C2(C#N)C(=N)O4)cc1 (stereo not drawn)	0	0	0	0	0	27.5
CN(C)c1ccc(-c2sc(Nc3ccccc3)n[n+]2-c2ccc(F)cc2)cc1	0	0	0	0	0	46.7
CCC(C)c1ccc(C(C)NC(=S)NC2CCCCC2)cc1 (stereo not drawn)	0	-8.41	0	0	0	0
Cn1c(CCN2CCOCC2)nc2cc(NC(=O)c3cccs3)ccc21	0	0	0	64	0	0
O=[N+]([O-])c1ccc(/C=C/C2=NN(c3ccccc3)C(c3ccco3)C2)cc1 (stereo not drawn)	9.7	-	0	0	-	0
CCCCC(=O)Nc1ccc2c(c1)nc(CCNC(=O)c1ccco1)n2C	0	0	0	0	0	0
CC(=O)c1ccc(NC(=O)C2CCN(S(=O)(=O)c3cccc4nonc34)CC2)cc1	0	0	0	0	0	0
COc1ccc(-n2nnnc2S(=O)(=O)CC(=O)N2CCCCC2)cc1	0	-	0	0	-	0
CCCn1c(N2CCN(C(=O)Nc3ccccc3)CC2)nc2ccccc21	0	0	0	0	0	0
CCCCNS(=O)(=O)c1ccc2nc(SCC(=O)N3CC(C)OC(C)C3)[nH]c2c1 (stereo not drawn)	0	0	0	75	0	0
Cc1nc(-c2ccc(Cl)cc2)sc1C1(C)CC(c2cccc(F)c2)=NO1 (stereo not drawn)	0	0	0	0	0	0
NC(=S)N/N=C/c1ccc(-c2cc(Cl)ccc2Cl)o1	0	0	0	93	0	0
NC(N)=NC(=O)c1nc(Cl)c(N2CCCCCC2)nc1N	0	-	0	-	-	57.4
Cn1c(CCNC(=O)c2ccco2)nc2cc(NS(=O)(=O)c3ccccc3)ccc21	0	0	0	0	0	0
CCCCn1c(N)c(N(CCOC)C(=O)c2ccc(COc3ccccc3)o2)c(=O)[nH]c1=O	0	0	0	-	0	0
COc1ccc2c(/C=N/Nc3ccc(C(=O)O)cc3)c[nH]c2c1	0	0	0	0	0	32
COc1ccc(/C=C/C(=O)c2c(O)cc(C)oc2=O)c(OC)c1	0	0	0	0	0	0
CC1(C)CC2(CC(c3ccccc3)c3ccc(O)cc3O2)NC(=S)N1 (stereo not drawn)	0	0	0	0	0	0
CC1(C)Cc2c(sc3[nH]c(=S)n(Cc4ccccc4)c(=O)c23)CO1	0	0	0	76.4	0	0
c1ccc(-c2nc3nonc3nc2-c2ccccc2)cc1	0	0	0	67	0	0
CN1c2ccccc2Oc2nnc(Cl)cc21	0	0	0	0	0	0
CCOc1cc(/C=C2/C(=N)N3C(=NC2=O)SN=C3S(C)(=O)=O)ccc1OS(=O)(=O)c1ccccc1	27	0	0	0	0	0
CCCSc1nc(C)c2cc(C)cc(C)c2n1	0	0	0	0	0	0
SMILES	MrgX1 PAM	RGS4 act	MrgX1 antagonist	PHOSPHO1 inh	RGS4 block	MrgX1 agonist
CCc1ccc(Nc2n[n+](-c3ccccc3)c(-c3ccc(N(CC)CC)cc3)s2)cc1	0	0	0	0	0	44.7
COc1cc2nc(SCc3c(C)noc3C)n(CCC3=CCCCC3)c(=O)c2cc1OC	0	-8.2	0	0	0	0
Cc1cc(C(=O)O)c(CSCc2cc(C(=O)O)oc2C)o1	0	0	0	76.1	0	0
Cc1ccc(S(=O)(=O)N2CCOC23CCN(C(=O)C(=O)NCCC(C)C)CC3)cc1	0	0	0	-	0	0
Cn1c(CCNC(=O)c2ccco2)nc2cc(NC(=O)C3CCCCC3)ccc21	0	0	0	0	0	0
Oc1cc(Br)ccc1C=Nc1ccc(N2CCCCC2)cc1	0	0	0	0	0	0
CC#CCN1c2ccccc2[C@]23C[C@@H](C(=O)OC)N(C(=O)NCCBr)C2=NC(C(=O)OC)=C(C(=O)OC)[C@H]13	0	0	0	-	0	0
Cc1ccc(C(=O)NCC(=O)OCC(=O)Nc2ccccc2C#N)s1	0	0	0	0	0	0

Compound activity as filed in PubChem.
